These results are taken from ChEMBL document CHEMBL1144974, “Design, synthesis, and activity of novel cis- and trans-3,6-disubstituted pyran biomimetics of 3,6-disubstituted piperidine as potential ligands for the dopamine transporter” (Bioorg Med Chem Lett, 2003).

Molecules are shown by their SMILES.

In experiment [1] the target is Sodium-dependent dopamine transporter (Rattus norvegicus, UniProt P23977). As to the kind of experiment: Inhibition of binding of [3H]WIN-35 428 to (DAT) dopamine transporter in rat striatum. The experiment is classed as tissue-based.
Experiment [2] deals with Norepinephrine transporter (Rattus norvegicus, UniProt Q9WTR4). The experiment in a line: Inhibition of binding of [3H]nisoxetine to (NET) norepinephrine transporter in rat striatum. The experiment is classed as tissue-based. The gist of the method: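 Radioligand displacement of [3H]nisoxetine labelling NET; other binding conditions are referred to earlier work. Values are means ± SEM of three independent experiments, each assayed in triplicate.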

The species entered for the next experiment is Rattus norvegicus. The experiment in a line: Inhibition of [3H]DA dopamine (DA) reuptake activity. It is filed as functional.
Experiment [3] addresses Sodium-dependent serotonin transporter (Rattus norvegicus, UniProt P31652). The experiment in a line: Inhibition of binding of [3H]citalopram to (SERT) serotonin transporter in rat striatum. It is filed as tissue-based.

Sequence of Norepinephrine transporter (Q9WTR4 whole entry): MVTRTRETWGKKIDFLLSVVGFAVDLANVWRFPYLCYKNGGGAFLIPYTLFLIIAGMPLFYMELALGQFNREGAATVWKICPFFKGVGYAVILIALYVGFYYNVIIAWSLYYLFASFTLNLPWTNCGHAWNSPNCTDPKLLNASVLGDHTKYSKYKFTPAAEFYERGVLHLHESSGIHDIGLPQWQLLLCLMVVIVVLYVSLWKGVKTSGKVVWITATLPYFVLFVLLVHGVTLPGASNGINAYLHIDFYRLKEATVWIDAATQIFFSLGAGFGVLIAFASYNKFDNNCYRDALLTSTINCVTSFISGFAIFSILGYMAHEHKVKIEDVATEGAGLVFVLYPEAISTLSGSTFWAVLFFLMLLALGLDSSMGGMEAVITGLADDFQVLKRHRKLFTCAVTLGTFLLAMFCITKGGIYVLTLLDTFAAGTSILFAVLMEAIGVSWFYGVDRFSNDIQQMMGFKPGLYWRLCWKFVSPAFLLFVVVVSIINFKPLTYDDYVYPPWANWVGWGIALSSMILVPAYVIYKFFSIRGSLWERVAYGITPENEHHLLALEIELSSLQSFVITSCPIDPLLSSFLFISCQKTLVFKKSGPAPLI
Sequence of Sodium-dependent serotonin transporter (P31652 whole entry): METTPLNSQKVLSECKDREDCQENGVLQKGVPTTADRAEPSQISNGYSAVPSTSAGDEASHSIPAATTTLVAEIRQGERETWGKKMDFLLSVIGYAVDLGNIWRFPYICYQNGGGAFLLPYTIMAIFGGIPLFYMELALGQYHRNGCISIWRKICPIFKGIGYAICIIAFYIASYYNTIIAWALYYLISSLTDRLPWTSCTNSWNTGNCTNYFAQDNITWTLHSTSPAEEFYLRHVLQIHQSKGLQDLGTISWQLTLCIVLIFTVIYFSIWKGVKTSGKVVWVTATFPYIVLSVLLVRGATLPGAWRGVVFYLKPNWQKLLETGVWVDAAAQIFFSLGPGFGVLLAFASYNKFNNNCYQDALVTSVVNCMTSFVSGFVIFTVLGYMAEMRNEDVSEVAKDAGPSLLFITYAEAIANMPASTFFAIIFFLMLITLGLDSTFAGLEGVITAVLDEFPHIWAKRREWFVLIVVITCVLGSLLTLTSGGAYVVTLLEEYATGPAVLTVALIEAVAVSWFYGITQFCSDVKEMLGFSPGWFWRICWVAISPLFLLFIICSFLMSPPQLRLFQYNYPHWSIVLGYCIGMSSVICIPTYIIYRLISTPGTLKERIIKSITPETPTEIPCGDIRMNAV
Sequence of Sodium-dependent dopamine transporter (P23977 whole entry): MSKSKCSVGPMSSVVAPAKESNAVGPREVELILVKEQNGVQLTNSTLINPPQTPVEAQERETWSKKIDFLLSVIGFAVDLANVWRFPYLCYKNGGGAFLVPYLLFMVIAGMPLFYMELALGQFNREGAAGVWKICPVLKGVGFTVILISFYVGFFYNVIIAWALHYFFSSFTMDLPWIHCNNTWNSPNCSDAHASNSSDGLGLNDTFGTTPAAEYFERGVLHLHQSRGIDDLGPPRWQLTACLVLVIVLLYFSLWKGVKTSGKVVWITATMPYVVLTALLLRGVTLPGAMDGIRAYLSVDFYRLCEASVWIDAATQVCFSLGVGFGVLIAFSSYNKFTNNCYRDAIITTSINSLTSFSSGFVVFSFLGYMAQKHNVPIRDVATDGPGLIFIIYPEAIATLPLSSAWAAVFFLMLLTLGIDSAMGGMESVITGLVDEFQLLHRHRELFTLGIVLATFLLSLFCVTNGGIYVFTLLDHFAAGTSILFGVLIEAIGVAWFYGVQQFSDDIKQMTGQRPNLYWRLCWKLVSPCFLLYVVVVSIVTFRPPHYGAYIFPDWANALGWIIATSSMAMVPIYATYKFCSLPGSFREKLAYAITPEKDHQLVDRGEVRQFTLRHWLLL

On to `Fc1ccc(CNC2CCC(C(c3ccccc3)c3ccccc3)NC2)cc1` (configuration not stated), for which the IC50 in experiment [1] stood at 32.5 nM; in experiment [2] it was 1020 nM; in the experiment listed under Rattus norvegicus it was 45.7 nM; in experiment [3] it was 2220 nM.
With `O=[N+]([O-])c1ccc(CNC2CCC(C(c3ccccc3)c3ccccc3)OC2)cc1` (racemic), the values for the IC50 (in experiment [1]; in the experiment filed under Rattus norvegicus) were 38.3 nM and 102 nM, respectively.
On to `COc1ccc(CNC2CCC(C(c3ccccc3)c3ccccc3)OC2)cc1` (racemic), for which the IC50 in experiment [1] was determined as 84 nM; in the experiment filed under Rattus norvegicus, 59.5 nM.
In the case of `N#Cc1ccc(CNC2CCC(C(c3ccccc3)c3ccccc3)OC2)cc1` (racemic), the IC50 in experiment [2] stood at 1580 nM; in experiment [3], 863 nM.
On to `Fc1ccc(CNC2CCC(C(c3ccccc3)c3ccccc3)OC2)cc1` (racemic), for which the IC50 in experiment [1] was determined as 163 nM; in experiment [2] it was 232 nM; in the experiment listed under Rattus norvegicus, 156 nM; in experiment [3], 1860 nM.
Regarding `Fc1ccc(CNC2CCC(C(c3ccccc3)c3ccccc3)OC2)cc1` (single isomer, unassigned), the figures for the IC50 in experiment [1], in experiment [2] and in experiment [3] were 313 nM, 12700 nM and 8410 nM, respectively.
